This is a sample that favours compounds with a hit; in the whole collection about 2.5% have one here.
NadD inh: blocks S. aureus nicotinate mononucleotide adenylyltransferase; hit rate 0.78% among 360,000; inhibition, % at 20 µM; AID 602399; purified NadD enzyme, colorimetric absorbance read-out; in the data active = inhibition above about 26%
GRK2 inh: human GRK2 inhibition via aptamer displacement | P25098 | bead flow cytometry, FAM-aptamer displacement from GRK2 | inhibition of aptamer binding, % at 10 µM | hit rate 0.59% among 330,000 | AID 488847;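 active = inhibition of aptamer binding above 40%, roughly 3 SD of noise, on plates passing a quality check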;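 note: median bead fluorescence of bound FAM aptamer so fluorescent compounds give negative values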
ABHD5 PLIN5 PPI: ABHD5-PLIN5 protein interaction inhibition; Q00G26+Q8WTS1; Split G. princeps luciferase complementation, luminescence, 4 h; inhibition, % at 4 µM; hit rate 0.78% among 360,000;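 active = inhibition above the mean inhibition across every tested compound plus 3 SD, cut at about 22% in these data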;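 note: 0% = DMSO only wells and the 100% control is not disclosed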
B2AR ag: agonists of human beta-2 adrenergic receptor inducing internalization; Am2.2-beta2AR cells, FAP receptor internalization, flow cytometry; response, % (no concentration beside the values); hit rate 0.43% among 340,000;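 active = response above a set limit, near 3 SD of response in nonfluorescent compounds, cut at about 42% in these data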
SENP1 inh: SENP1 (human) catalytic domain inhibition; inhibition, % at 10 µM; AID 624204; recombinant SENP1 catalytic domain, CyPet-SUMO1-YPet FRET cleavage; Q9P0U3; hit rate 0.21% among 360,000;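 active = inhibition at least 30% at 10 µM, raw YFP signal under a set limit, fluorescence ratio 0.5 to 1.5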;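 note: 0% = enzyme with DMSO and 100% = no enzyme wells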
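material = recombinant human SENP1 catalytic domain, His6-tagged | quantity = 20 pM enzyme | reagent = 25 nM SUMO1 FRET substrate | compound dosing = 10 µM single point, 0.5% DMSO | timing = 50 min enzyme reaction, room temperature, light-protected | detection = FRET, CFP and YFP emission | control set = no-enzyme low, enzyme-DMSO high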
Active calls of the source: *.

`C=CCOc1ccc(C(=O)n2cc(C(=O)OC)c3ccccc32)cc1` gave NadD inh -6, GRK2 inh 0, ABHD5 PLIN5 PPI 0, B2AR ag 3 and SENP1 inh 1.
For O=C(N/N=C/c1ccc(O)c2ncccc12)c1cccc(Br)c1 the results were NadD inh 15, GRK2 inh 0, ABHD5 PLIN5 PPI 11, B2AR ag 4 and SENP1 inh 52*.
O=C(COC(=O)c1cc(-c2cccs2)nc2ccccc12)NCc1ccco1 was read as NadD inh 52*, GRK2 inh 0, ABHD5 PLIN5 PPI 17, B2AR ag -6 and SENP1 inh -17.
Screening COc1ccc(/C=C2\CN(Cc3ccccc3)C/C(=C\c3ccc(OC)cc3OC)C2=O)c(OC)c1 returned NadD inh 29*, GRK2 inh 0, ABHD5 PLIN5 PPI 15, B2AR ag 20 and SENP1 inh -20.
`Cn1c(=O)cc2c3c(c(N4CCCCC4)ccc31)C(=O)c1ccccc1-2` gave NadD inh -3, GRK2 inh 2, ABHD5 PLIN5 PPI 6, B2AR ag -6 and SENP1 inh 33*.
COc1ccc(C(=O)NCCNC(=O)c2ccc(OC)cc2)cc1 was read as NadD inh -2, ABHD5 PLIN5 PPI -1, B2AR ag -6 and SENP1 inh 1.
`O=C(NN=C1CCN(Cc2ccccc2)CC1)c1ccccc1O` gave NadD inh -1, GRK2 inh 0, ABHD5 PLIN5 PPI -1, B2AR ag -2 and SENP1 inh -16.
For CC(=O)NCCc1ccc(C(=O)CSc2nnc(C3CC3)n2C2CC2)cc1 the results were NadD inh 3, GRK2 inh 0, ABHD5 PLIN5 PPI 6, B2AR ag 4 and SENP1 inh 3.
Screening C=CCC[C@H](Cc1ccc(F)cc1)C(=O)OC[C@@H](NC(=O)[C@@H](CC=C)CC(=O)N[C@@H](CO)Cc1ccccc1)C(C)(C)C returned NadD inh -18, GRK2 inh 49*, ABHD5 PLIN5 PPI -8, B2AR ag 4 and SENP1 inh 2.
O=C(COC(=O)C1CC(=O)N(Cc2ccco2)C1)c1ccc(OC(=O)c2ccco2)cc1 (centres undefined) was read as NadD inh 36*, GRK2 inh 14, ABHD5 PLIN5 PPI 12, B2AR ag 10 and SENP1 inh 0.
For COC(=O)c1ccc(S(=O)(=O)NCc2ccc(S(N)(=O)=O)cc2)o1 the results were NadD inh -2, GRK2 inh 0, ABHD5 PLIN5 PPI -3, B2AR ag -1 and SENP1 inh 0.
Screening COc1cc(/C=N/NC(=O)c2cc(O)cc(O)c2)ccc1OC(=O)c1ccccc1 returned NadD inh 11, GRK2 inh 44*, ABHD5 PLIN5 PPI -6, B2AR ag 10 and SENP1 inh 5.
Screening CC(=O)OC[C@]12CC[C@H]3[C@@](C)(CC[C@H]4C(C)(C)CCC[C@]34C)[C@@H]1C[C@H](C1=CC(=O)O[C@H]1OC(C)=O)O2 returned GRK2 inh 0.
`COC1=C(N)C(=O)c2nc(-c3nc(C(=O)O)c(C)c(-c4ccc(OC)c(OC)c4O)c3N)ccc2C1=O` gave GRK2 inh 66*.
Screening CN(C)CCCn1c2c3ccccc3ccc2c2oc(=O)c3ccccc3c21 returned NadD inh 3, ABHD5 PLIN5 PPI -29, B2AR ag 43* and SENP1 inh -26.
`O=C(Nc1nnc(-c2ccco2)o1)c1ccc(S(=O)(=O)N2CCCC2)cc1` gave NadD inh 9, GRK2 inh 0, ABHD5 PLIN5 PPI 3, B2AR ag -9 and SENP1 inh 3.
For COC(=O)[C@@H]1C[C@]2(OC(=O)c3ccccc3)C=CC(=O)C[C@@H]2N1C(=O)OCc1ccccc1 the results were NadD inh -2, ABHD5 PLIN5 PPI 45*, B2AR ag 10 and SENP1 inh 0.
CCc1ccc(NC2=NCC(c3ccccc3)S2)cc1 (centres undefined) was read as NadD inh 3, GRK2 inh 2, ABHD5 PLIN5 PPI -12, B2AR ag 67* and SENP1 inh 4.
For C=CCn1c(SCC(=O)N2CCOCC2)nnc1C(C)NC(=O)c1ccccc1 (centres undefined) the results were NadD inh -8, GRK2 inh 3, ABHD5 PLIN5 PPI 4, B2AR ag 2 and SENP1 inh 1.
COc1ccc(C(=O)[C@H]2[C@H]3C(=O)N(c4ccc(OC(C)=O)cc4)C(=O)[C@H]3C3C=CC=NN32)cc1 (some centres undefined) was read as NadD inh 13, GRK2 inh 0, ABHD5 PLIN5 PPI 9, B2AR ag 14 and SENP1 inh -8.
Cn1c(SCC(=O)N2c3ccccc3Sc3ccc(Cl)cc32)nnc1-c1ccco1 was read as NadD inh 11, GRK2 inh 0, ABHD5 PLIN5 PPI 12, B2AR ag -11 and SENP1 inh 3.
For COc1ccc(S(=O)(=O)N2CCc3ccccc32)cc1[N+](=O)[O-] the results were NadD inh -7, GRK2 inh 0, ABHD5 PLIN5 PPI 0, B2AR ag -3 and SENP1 inh 1.
Cn1nnnc1SCC1=C(C(=O)O)N2C(=O)[C@@H](NC(=O)[C@H](O)c3ccccc3)[C@H]2SC1 was read as NadD inh 11, GRK2 inh 52*, ABHD5 PLIN5 PPI -8, B2AR ag 2 and SENP1 inh 1.
Screening Cc1cc(C)c2cc3c(N)c(C(=O)N4CCc5ccccc5C4)sc3nc2c1 returned NadD inh 22, GRK2 inh 3, ABHD5 PLIN5 PPI -13, B2AR ag -8 and SENP1 inh 7.
O=[N+]([O-])c1ccc(C2CN=C(Nc3ccccc3)S2)cc1 (centres undefined) was read as NadD inh 3, GRK2 inh 1, ABHD5 PLIN5 PPI -5, B2AR ag 14 and SENP1 inh 12.
Screening CCc1nnc(NC(=O)c2cc(-c3ccccn3)nc3ccccc23)s1 returned NadD inh 6, GRK2 inh 0, ABHD5 PLIN5 PPI 6, B2AR ag -15 and SENP1 inh -1.
`O=[N+]([O-])c1ccc(N/N=C\c2ccccc2OCc2ccccc2)cc1` gave NadD inh 1, GRK2 inh 0, ABHD5 PLIN5 PPI -2, B2AR ag 0 and SENP1 inh -22.
`O=C1C=C(c2c(O)ccc3ccccc23)c2ccccc2C1=O` gave NadD inh 2, ABHD5 PLIN5 PPI 91*, B2AR ag 76* and SENP1 inh 8.
Screening S=C(Nc1ccccc1)N1CCN(C/C=C/c2ccccc2)CC1 returned NadD inh 1, GRK2 inh 8, ABHD5 PLIN5 PPI -3, B2AR ag -15 and SENP1 inh -14.
`CCC1=NN(C(=O)C(=O)Nc2ccc(OC)cc2)C(O)(C(F)(F)F)C1` (centres undefined) gave NadD inh 0, GRK2 inh 0, ABHD5 PLIN5 PPI 3, B2AR ag 4 and SENP1 inh 0.
